Most compounds without a hit are left out; they make up all but 1.4% or so of the library.
HKDC1 inhibitor: HKDC1 hexokinase inhibitors, primary screen, biochemical, fluorescence, uHTS; recombinant HKDC1, G6PDH/diaphorase resazurin coupled fluorescence; inhibition, % at 20 µM; actives 0.16% (n = 340,000);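 active = inhibition above about 35% when tested at 20 µM, limit read from the data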;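 also: plate controls were DMSO wells with enzyme for no effect and DMSO wells lacking enzyme for full effect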
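Assay system: recombinant HKDC1 hexokinase; detection: coupled resazurin fluorescence, excitation 525 nm, emission 613 nm; benchmarks: DMSO-plus-enzyme-mix negative control, buffer-substituted positive control; compound dosing: single 20 µM dose; schedule: 90 min at room temperature in dark; also added: glucose plus 1 mM ATP as hexokinase substrates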
Apaf1 inhib: inhibitors of human Apaf-1 apoptosome, primary screen, biochemical, DEVD-Rh110 fluorescence, uHTS. actives 0.71% (n = 330,000). Apoptotic protease-activating factor 1 (Homo sapiens), O14727. inhibition, % at 20 µM. reconstituted apoptosome caspase-3 activity; active = inhibition of at least 40% at 20 µM;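 also: plate controls were DMSO wells for no effect and DEVD-CHO caspase inhibitor wells for full effect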
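detection = Rh110 fluorescence intensity | test system = biochemical Apaf-1 apoptosome reconstitution | also added = cytochrome c and DEVD-Rh110 substrate | schedule = 30 min plus 50 min, RT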
UBC9 SUMO inh: inhibitors of in vitro SUMOylation cascade, primary screen, biochemical, HTRF, uHTS; inhibition, % at 35 µM; actives 0.36% (n = 290,000); SUMO-conjugating enzyme UBC9 (Homo sapiens), P63279; HTRF SUMOylation assay, SAE1/SAE2 + UBC9; in the data active = inhibition above about 50%, passing the limit was not always enough
DTT redox prof: compounds producing H2O2 with reducing agent – biochemical, NIH compound library profiling, artefact control for MLSCN library redox annotation, primary screen; DTT-dependent redox cycling H2O2, phenol red/HRP absorbance; 100% = 100 µM peroxide control, 0% = buffer; activation, % at 10 µM; actives 0.03% (n = 200,000);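 active = activation of at least 50% relative to the plate's high and low controls in the primary single-dose screen; inactive = activation below 50%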;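 also: compound incubated with DTT at 0.8 mM final as the reducing agent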
GSTO1 inh: inhibitors of recombinant GSTO1, primary screen, counter-screen for RBBP9 inhibitor project, biochemical, fluorescence polarization. Glutathione S-transferase omega-1 (Homo sapiens), P78417. inhibition, % at 5.96 µM. activity-based probe fluorescence polarization. actives 1.1% (n = 300,000);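 active = inhibition above the campaign mean inhibition plus 3 SD, cut at about 35% in these data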;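 also: 0% = GSTO1-1 with DMSO and 100% = wells lacking GSTO1-1 enzyme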
GSTO1 inh conf: GSTO1 inhibitor hit confirmation, counter-screen for RBBP9 inhibitor project, biochemical, fluorescence polarization, triplicate; actives 54% (n = 2,400); recombinant GSTO1, probe fluorescence polarization; AID 2176, 2009; shares compounds with GSTO1 inh; inhibition, % at 5.96 µM;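 active = inhibition above the primary screen's cutoff, its mean inhibition plus 3 SD, cut at about 35% in these data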;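 also: loss of polarization as inhibitors block binding of rhodamine sulfonate ester activity probe; 0% = GSTO1 with DMSO and 100% = wells lacking GSTO1 enzyme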
GSTO1 ABPP inh: inhibitors of purified human GSTO1, late-stage follow-up, biochemical, gel ABPP, SE-Rh probe, percent inhibition | shares compounds with GSTO1 inh | recombinant GSTO1, gel ABPP SE-Rh probe fluorescence | inhibition, % at 1 µM | actives 30% (n = 130);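 active = inhibition of the enzyme GSTO1 above about 75%, limit read from the data; inactive = inhibition below that limit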
* hit, by the source's call; · = no result shown; ! = not confirmed by another sample.

SMILES	HKDC1 inhibitor	Apaf1 inhib	UBC9 SUMO inh	DTT redox prof	GSTO1 inh	GSTO1 inh conf	others
CN(C)[C@@H]1C(=O)C(C(N)=O)=C(O)[C@@]2(O)C(=O)C3=C(O)c4c(O)ccc(Cl)c4[C@@](C)(O)C3C[C@@H]12 (some centres not stated)	4.6	·	27.9	0.2	·	·
COc1cc2c(cc1O)C[C@H]1c3c(cc(O)c(OC)c3-2)CCN1C	8.9	-11.7	·	·	4.9	·
CC(C)(C)OC(=O)c1c(N)n(Cc2ccco2)c2nc3ccccc3nc12	5.0	17.1	24.5	0.5	56.4*	3.4
O=C(c1c[nH]c2ccc(S(=O)(=O)N3CCC4(CC3)OCCO4)cc2c1=O)N1CCC2(CC1)OCCO2	-2.4	-4.7	1.4	-0.4	3.9	·
O=c1c2ccccc2nc(/C=C/c2ccccc2)n1-c1ccc(O)cc1	0.3	17.2	5.7	·	-11.6	·
N/C(=N\N=C/c1ccc(-c2ccc(O)c(C(=O)O)c2)o1)N[N+](=O)[O-]	15.9	-8.0	23.4	-8.5	40.0*	57.3*
CCCCn1c(O)c(C(C)=Nc2ccc3c(c2)CCC3)c(=O)[nH]c1=O	-3.6	10.5	1.6	·	-4.0	·
Nc1ncn[nH]1	-1.5	-10.2	·	·	-1.1	·
Cn1ncnc2c(=O)n(C)c(=O)nc1-2	69.0*	98.9*	101.6*	·	93.8*	92.5*
Cc1ccccc1NC(=O)CCl	-7.3	-4.5	-3.8	·	62.9*	78.2*
O=C(O)c1ccc2c(c1)C1C(Cl)C(Sc3ccccc3[N+](=O)[O-])CC1C(c1cccc([N+](=O)[O-])c1)N2 (configuration not stated)	9.2	·	·	-0.1	·	·
Cc1nn(CC(C)C)c(Cl)c1C(=O)NC1CCC(C)CC1 (configuration not stated)	-0.3	11.7	·	·	-2.2	·
CCCN1CCc2cc(O)cc3c2[C@H]1Cc1ccc(O)c(O)c1-3	7.9	44.7*	·	·	88.9*	2.9
CCN(CC)C(=O)c1ccc2c(c1)C1C(Cl)C(Sc3ccccc3[N+](=O)[O-])CC1C(C(=O)O)N2 (configuration not stated)	12.0	25.4	49.0	·	52.4*	48.6*
O=c1[nH]c(O)c(N=Nc2ccc(S(=O)(=O)N3CCOCC3)cc2)c(=O)[nH]1	2.5	-7.3	2.8	-1.3	37.9*	46.1*
CN1C(=O)C(=Cc2ccc(N(C)C)c([N+](=O)[O-])c2)C(=O)N(C)C1=O	·	4.1	8.1	-0.4	13.6	·
Cc1ccccc1O	-3.2	-4.6	·	·	·	·
O=C(NC1(C(F)(F)F)Oc2ccccc2O1)N1CCC2(CC1)OCCO2	4.9	-23.3	5.6	-0.1	42.0*	9.0
C[C@]12C[C@H](O)[C@@H](O)CC1=CCC1C2CC[C@@]2(C)C1CC[C@@H]2O (some centres not stated)	-5.9	-0.3	·	·	·	·
COC1CCC(OC2CC(C3(C)CCC4(CC(O)C(C)C(C(C)/C=C(\C)C(=O)C(C)CC(C)C(=O)O)O4)O3)OC3(OC(C4OC(O)(CO)C(C)CC4C)CC3C)C2C)OC1C (configuration not stated)	5.9	·	·	·	·	·
NCC(O)c1cc(O)c(O)cc1F (configuration not stated)	6.8	30.0	·	·	49.7*	8.1
COc1ccc(/C=N/N=C(/N)N[N+](=O)[O-])c(OC)c1	-0.8	-11.2	21.7	-3.9	6.0	·
Cc1c(N=Nc2c(O)n(Cc3ccccc3)c(=O)[nH]c2=O)c(=O)n(-c2ccccc2)n1C	1.8	-0.8	8.9	0.3	23.4	·
O=P1(Oc2ccccc2)C[C@@H](O)[C@@H](O)[C@H](COCc2ccccc2)O1 (some centres not stated)	-7.1	1.7	14.8	·	72.6*	4.7
C#C[C@]1(O)CCC2C3C(=O)C=C4C(Cl)=CCC[C@]4(C)C3CC[C@@]21C (some centres not stated)	3.7	·	·	·	·	·
SMILES	HKDC1 inhibitor	Apaf1 inhib	UBC9 SUMO inh	DTT redox prof	GSTO1 inh	GSTO1 inh conf	others
Cc1ccc(N=C(N(C)C)P(=O)(N(C)C)N(C)C)cc1	-12.3	-2.1	-1.1	-0.3	-3.2	·
COP(=O)(OC)C(O)C(Cl)(Cl)Cl (configuration not stated)	·	-11.9	-23.5	0.6	44.2*	33.5
O=C(CCC(=O)N1CCOc2ccc(Cl)cc21)N1CCC2(CC1)OCCO2	-5.1	0.1	1.3	·	2.3	·
CN(C)C1C(=O)C(C(N)=O)=C(O)C2(O)C(=O)C3=C(O)c4c(O)cccc4C(C)(O)C3CC12 (configuration not stated)	-0.8	·	25.1	·	69.5*	28.5
CO[C@H]1CC=C2CCN3CCC4=C(CC(=O)OC4)[C@]23C1	-3.9	-8.2	·	·	2.6	·
Cc1nc(CCl)cc(=O)[nH]1	-8.3	6.1	6.4	-2.3	68.6*	77.0*	GSTO1 ABPP inh=17.0
O=C(NC1(C(F)(F)F)Oc2ccc(Cl)cc2O1)N1CCC2(CC1)OCCO2 (configuration not stated)	6.1	4.8	-16.7	-0.3	62.5*	6.7
O=C(O)c1ccccc1-c1ccc(C=C2C(=O)N(c3ccccc3)C(=S)N(c3ccccc3)C2=O)o1	5.7	22.2	18.7	·	10.1	·
CN(C)[C@@H]1C(=O)C(C(N)=O)=C(O)[C@@]2(O)C(=O)C3=C(O)c4c(O)cccc4[C@@](C)(O)C3[C@H](O)C12 (some centres not stated)	19.7	-13.0	·	·	62.2*	65.7*!
O=c1c2ccccc2nc(/C=C/c2ccc(O)c(O)c2)n1-c1ccccc1	-5.7	13.4	12.8	·	44.1*	7.3
c1ccc(-c2[nH]c(-c3ccccc3)[n+](CC3CO3)c2-c2ccccc2)cc1 (configuration not stated)	-6.4	14.2	-8.0	1.3	84.3*	84.4*	GSTO1 ABPP inh=36.0
Oc1cccc2nc3ccccc3nc12	13.3	5.0	-0.6	·	70.3*	13.9
CN1CCc2cc(O)cc3c2[C@H]1Cc1ccc(O)c(O)c1-3	0.8	37.8	·	·	99.0*	10.0
O=C(CCl)NCC1CCCO1 (configuration not stated)	-5.5	-4.0	11.2	-1.1	51.4*	65.0*
